Test results taken from ChEMBL document CHEMBL1145845, “Acetogenins as selective inhibitors of the human ovarian 1A9 tumor cell line” (2003).
≈ marks a conversion by molar mass, not a printed value. Calls of active or inactive are those of the source.

What was measured:
[1] = tested on: SK-MEL-2; experiment: Effective dose required for inhibitory activity against SK-MEL-2 human tumor cell line.; type: functional; conditions: read-out: ED50 (the source's name)
Outline: (§1)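 Human tumor lines were grown in RPMI-1640 with 25 mM HEPES, 0.25% sodium bicarbonate, 10% FBS and 100 µg/mL kanamycin. KB-VIN is a vincristine-resistant KB subline, and PTX10 is a 1A9 subline with mutated β-tubulin. Trypsinized cells (1500–7500/well) got compound from DMSO stock for 3 days continuous. Cells were fixed with cold 50% TCA, stained with 0.4% SRB, and read at 562 nm. ED50 is the 50% growth-reduction concentration; not active means ≤5% inhibition at the top concentration.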

[2] = tested on: KB; experiment: Effective dose required for inhibitory activity against KB human tumor cell line.; type: functional; conditions: read-out: ED50 (the source's name); outline: as §1
[3] = tested on: PC-3; experiment: Effective dose required for inhibitory activity against PC-3 human tumor cell line.; type: functional; conditions: read-out: ED50 (the source's name); outline: as §1
[4] = tested on: 1A9; experiment: Effective dose required for inhibitory activity against 1A9 human tumor cell line.; type: functional; conditions: read-out: ED50 (the source's name); outline: as §1
[5] = tested on: CAKI-1; experiment: Effective dose required for inhibitory activity against CAK1 human tumor cell line; type: functional; conditions: read-out: ED50 (the source's name); outline: as §1
[6] = tested on: A549; experiment: Effective dose required for inhibitory activity against A549 human tumor cell line.; type: functional; conditions: read-out: ED50 (the source's name); outline: as §1
[7] = tested on: MCF7; experiment: Effective dose required for inhibitory activity against MCF-7 human tumor cell line.; type: functional; conditions: read-out: ED50 (the source's name); outline: as §1
[8] = tested on: 1A9/ptx-10; experiment: Percent inhibition against PTX10 human tumor cell line at >10 ug/mL; type: functional
[9] = tested on: KB; experiment: Effective dose required for inhibitory activity against KB-VIN human tumor cell line.; type: functional; conditions: read-out: ED50 (the source's name); outline: as §1
[10] = tested on: HOS; experiment: Effective dose required for inhibitory activity against HOS human tumor cell line.; type: functional; conditions: read-out: ED50 (the source's name); outline: as §1
[11] = tested on: HCT-8; experiment: Effective dose required for inhibitory activity against HCT-8 human tumor cell line.; type: functional; conditions: read-out: ED50 (the source's name); outline: as §1
[12] = tested on: 1A9/ptx-10; experiment: Effective dose required for inhibitory activity against PTX10 human tumor cell line; type: functional; conditions: read-out: ED50 (the source's name); outline: as §1
[13] = tested on: CAKI-1; experiment: Effective dose required for inhibitory activity against CAK1 human tumor cell line; Not active; type: functional, cell-based; outline: as §1
[14] = tested on: HOS; experiment: Effective dose required for inhibitory activity against HOS human tumor cell line; Not active; type: functional, cell-based; outline: as §1

Structure (SMILES) | EC50 [1] [µg/mL] | EC50 [2] [µg/mL] | EC50 [3] [µg/mL] | EC50 [4] [ng/mL] | EC50 [5] [µg/mL] | EC50 [6] [µg/mL] | EC50 [7] [µg/mL] | Inhibition [8] [%] | EC50 [9] [µg/mL] | EC50 [10] [µg/mL] | EC50 [11] [µg/mL] | EC50 [12] [µg/mL] | NA [13] | NA [14]
CCCCCCCC/C=C\CC[C@H](O)[C@@H]1CC[C@@H]([C@H](O)CCCCC(O)CCCCCC(O)CC2=C[C@H](C)OC2=O)O1 (stereo partly specified) | 17 (≈ 28.6 µM) | 13 (≈ 21.9 µM) | 15.3 (≈ 25.7 µM) | 930 (≈ 1.56 µM) | 19 (≈ 31.9 µM) | 17 (≈ 28.6 µM) | 7.6 (≈ 12.8 µM) | 40 | 17.5 (≈ 29.4 µM) | 17 (≈ 28.6 µM) | 14.4 (≈ 24.2 µM) |  |  | 
CCCCCC(O)C(O)CCCCCC[C@@H](O)[C@H]1CC[C@H](CCCCCCCCCC[C@@H](O)CC2=C[C@H](C)OC2=O)O1 (stereo partly specified) [MURICIN A] | 18 (≈ 30.2 µM) | 12.8 (≈ 21.4 µM) | 14.1 (≈ 23.6 µM) | 330 (≈ 0.553 µM) | > 20 | 16.8 (≈ 28.1 µM) | 6 (≈ 10.1 µM) |  | 15 (≈ 25.1 µM) | 18.4 (≈ 30.8 µM) | 15 (≈ 25.1 µM) | 8.2 (≈ 13.7 µM) |  | 
CC(=O)O[C@H]1C(=O)[C@@]2(C)[C@H]([C@H](OC(=O)c3ccccc3)[C@]3(O)C[C@H](OC(=O)[C@H](O)[C@@H](NC(=O)c4ccccc4)c4ccccc4)C(C)=C1C3(C)C)[C@]1(OC(C)=O)CO[C@@H]1C[C@@H]2O [PACLITAXEL] |  | 0.001 (≈ 0.00117 µM) |  | 2 (≈ 0.00234 µM) |  | 0.005 (≈ 0.00586 µM) |  |  |  |  | 0.011 (≈ 0.0129 µM) | 0.041 (≈ 0.048 µM) |  | 
CCCCCCCCCCCC[C@@H](O)[C@H]1CC[C@@H]([C@@H](O)CCCCCCC(O)CCCCC[C@@H](O)CC2=C[C@H](C)OC2=O)O1 (stereo partly specified) | 15.1 (≈ 24.2 µM) | 10.8 (≈ 17.3 µM) | 14 (≈ 22.4 µM) | 80 (≈ 0.128 µM) | 17.3 (≈ 27.7 µM) | 14.5 (≈ 23.2 µM) | 6.6 (≈ 10.6 µM) |  | 14 (≈ 22.4 µM) | 15 (≈ 24 µM) | 15 (≈ 24 µM) | 8.7 (≈ 13.9 µM) |  | 
CCCCCCCC(O)C(O)CC[C@H](O)[C@@H]1CC[C@@H](CCCCCCCCCC[C@H](O)CC2=C[C@H](C)OC2=O)O1 (stereo partly specified) | > 20 | 18 (≈ 31.6 µM) | > 20 | 680 (≈ 1.2 µM) | > 20 | > 20 | 15.5 (≈ 27.2 µM) | 27 | > 20 | > 20 | > 20 |  |  | 
CCCCCC(O)C(O)CCCCCC[C@H](O)[C@@H]1CC[C@H](CCCCCCCCCC[C@H](O)CC2=C[C@H](C)OC2=O)O1 (stereo partly specified) [MURICIN B] | > 20 | > 20 | > 20 | 520 (≈ 0.871 µM) |  | > 20 | 15.5 (≈ 26 µM) | 26 | > 20 | > 20 | > 20 |  | inactive | 
CCCCC(O)C(O)C/C=C\CC[C@H](O)[C@@H]1CC[C@@H](CCCCCCCCCCCC[C@H](O)CC2=C[C@H](C)OC2=O)O1 (stereo partly specified) | > 20 | > 20 | > 20 | 870 (≈ 1.46 µM) | > 20 | > 20 | 14.3 (≈ 24 µM) | 25 | > 20 |  | > 20 |  |  | inactive
CCCCCCCCCCCCCC[C@@H](O)[C@H]1CC[C@H]([C@H](O)CCC(O)CCCCCCCC2=C[C@H](C)OC2=O)O1 (stereo partly specified) | > 20 | 17.3 (≈ 29.8 µM) | 16.8 (≈ 28.9 µM) | 810 (≈ 1.39 µM) | > 20 | 20 (≈ 34.4 µM) | 9 (≈ 15.5 µM) | 43 | > 20 | > 20 | 20 (≈ 34.4 µM) |  |  | 
CCCCCCCCCCCCCCCCCC1OC1C1OC1CCCCCCCCC1=C[C@H](C)OC1=O (stereo partly specified) | > 20 | > 20 | > 20 | 8800 (≈ 16.5 µM) |  | > 20 | > 20 | 15 | > 20 | > 20 | > 20 |  | inactive | 
CCCCCCCCCCCC[C@@H](O)[C@H]1CC[C@@H]([C@@H](O)CCCCC(=O)CCCCCCCC2=C[C@H](C)OC2=O)O1 [COROSSOLONE] | 18.8 (≈ 32.5 µM) | 18 (≈ 31.1 µM) | 13.5 (≈ 23.3 µM) | 820 (≈ 1.42 µM) | > 20 | 19 (≈ 32.8 µM) | 7.9 (≈ 13.6 µM) | 37 | > 20 | > 20 | > 20 |  |  | 
CCCCCCCCCCCCCC[C@@H](O)[C@H]1CC[C@H]([C@H](O)CCCCC(O)CCCCCC(O)CC2=C[C@H](C)OC2=O)O1 (stereo partly specified) | 15 (≈ 24 µM) | 9 (≈ 14.4 µM) | 12.2 (≈ 19.5 µM) | 500 (≈ 0.8 µM) | 16 (≈ 25.6 µM) | 11.5 (≈ 18.4 µM) | 5.6 (≈ 8.96 µM) |  | 13.3 (≈ 21.3 µM) | 13.6 (≈ 21.8 µM) | 12.7 (≈ 20.3 µM) | 7.2 (≈ 11.5 µM) |  | 
CCCCCCCCCC[C@H](O)[C@H]1CC[C@H]([C@H]2CC[C@H]([C@H](O)CCCCCCCC[C@@H](O)CC3=C[C@H](C)OC3=O)O2)O1 [MOLVIZARIN] | 16.4 (≈ 27.6 µM) | 10 (≈ 16.8 µM) | 12.9 (≈ 21.7 µM) | 0.005 (≈ 8.41e-06 µM) | 16.4 (≈ 27.6 µM) | 12.9 (≈ 21.7 µM) | 7.7 (≈ 12.9 µM) |  | 13.9 (≈ 23.4 µM) | 9.9 (≈ 16.6 µM) | 14.9 (≈ 25 µM) | 8.7 (≈ 14.6 µM) |  | 
CCCCCCCCCCCCC(O)C(O)CCC(O)[C@H]1CC[C@H](CCCCCCC[C@@H](O)CC2=C[C@H](C)OC2=O)O1 (stereo partly specified) | > 20 | > 20 | > 20 | 70 (≈ 0.117 µM) | > 20 | > 20 | 11.5 (≈ 19.3 µM) | 37 | > 20 | > 20 | > 20 |  |  | 
CCCCCCCCCCCC[C@@H](O)[C@H]1CC[C@H]([C@H](O)CCCCC(=O)CCCCC[C@@H](O)CC2=C[C@H](C)OC2=O)O1 [ANNONACINONE] | > 20 | 18.3 (≈ 30.8 µM) | > 20 | 740 (≈ 1.24 µM) | > 20 | > 20 | 11.5 (≈ 19.3 µM) | 36 | > 20 | > 20 | > 20 |  |  | 
CCCCCC[C@H](O)CCC[C@H](O)[C@H]1CC[C@H]([C@H]2CC[C@H]([C@H](O)CCCCCCCCCCCCC3=C[C@H](C)OC3=O)O2)O1 [SQUAMOCIN] | 16.5 (≈ 26.5 µM) | 8.1 (≈ 13 µM) | 11.1 (≈ 17.8 µM) | 0.32 (≈ 0.000514 µM) | 13.5 (≈ 21.7 µM) | 9.3 (≈ 14.9 µM) | 6 (≈ 9.63 µM) |  | 12 (≈ 19.3 µM) | 8.5 (≈ 13.6 µM) | 9.8 (≈ 15.7 µM) | 7 (≈ 11.2 µM) |  | 
CCCCCCCC(O)C(O)CCCC[C@@H](O)[C@H]1CC[C@H](CCCCCCCCCCCCC2=C[C@H](C)OC2=O)O1 (stereo partly specified) | 17.5 (≈ 30.1 µM) | 15.1 (≈ 26 µM) | 17.5 (≈ 30.1 µM) | 770 (≈ 1.33 µM) | > 20 | > 20 | 10.5 (≈ 18.1 µM) | 37 | > 20 | > 20 | > 20 |  |  | 
CCCCCCCCC[C@H](O)[C@@H]1CC[C@@H]([C@@H]2CC[C@@H](CCCCCCCCCC[C@H](O)CC3=C[C@H](C)OC3=O)O2)O1 | 15.3 (≈ 26.4 µM) | 13.5 (≈ 23.3 µM) | 14.5 (≈ 25 µM) | 1930 (≈ 3.33 µM) | 17.8 (≈ 30.7 µM) | 17.2 (≈ 29.7 µM) | 7.6 (≈ 13.1 µM) | 30 | > 20 | 16 (≈ 27.6 µM) | 13.8 (≈ 23.8 µM) |  |  | 
